Data as given in ChEMBL document CHEMBL4261556, “Design, Synthesis and Structure-Activity Relationships of (±)-Isochaihulactone Derivatives” (Medchemcomm, 2017).

System: A549
Assay: Antiproliferative activity against human A549 cells after 72 hrs by SRB assay
Format: functional, cell-based
Conditions: Homo sapiens, A549, 72 h

| SMILES | IC50 [µM] |
| --- | --- |
| COc1cc(/C=C2\C(=O)OCC2Cc2ccc3c(c2)OCO3)cc(OC)c1OC (racemic) | 5.5 |
| COc1cc(/C=C2\C(=O)OCC2Cc2ccc3c(c2)OCO3)cc(OC)c1OC(=O)[C@@H](N)Cc1ccccc1 (stereo not given in full) | 5.97 |
| Cc1cc(/C=C2\C(=O)OCC2Cc2ccc3c(c2)OCO3)ccc1F (stereo not given) | 5.72 |
| COc1cc(/C=C2\C(=O)OCC2Cc2ccc3c(c2)OCO3)cc(O)c1OC (stereo not given) | 4.32 |
| COc1cc(/C=C2\C(=O)OCC2Cc2ccc3c(c2)OCO3)cc(OC)c1OC(=O)CN(C)C (stereo not given) [listing 1 of 2 here] | 6.15 |
| Cc1cc(/C=C2\C(=O)OC\C2=C\c2ccc3c(c2)OCO3)ccc1F | > 40 |
| COc1cc(/C=C2\C(=O)OC\C2=C\c2ccc3c(c2)OCO3)cc(OC)c1OC(=O)[C@@H](N)Cc1ccccc1 | > 40 |
| COc1cc(/C=C2\C(=O)OC\C2=C\c2ccc3c(c2)OCO3)cc(OC)c1O | > 40 |
| COc1cc(/C=C2\C(=O)OC\C2=C\c2ccc3c(c2)OCO3)cc(OC)c1OC | 35.2 |
| COc1cc(/C=C2\C(=O)OC\C2=C\c2ccc3c(c2)OCO3)cc(O)c1OC | 31.2 |
| COc1cc(/C=C2\C(=O)OCC2Cc2ccc3c(c2)OCO3)cc(OC(=O)[C@@H](N)Cc2ccccc2)c1OC (stereo not given in full) | 4.8 |
| COc1cc(/C=C2\C(=O)OC\C2=C\c2ccc3c(c2)OCO3)cc(OC(=O)[C@@H](N)Cc2ccccc2)c1OC | > 40 |
| COc1cc(/C=C2\C(=O)OC\C2=C\c2ccc3c(c2)OCO3)cc(OC)c1OC(=O)CN(C)C | > 40 |
| COc1cc(/C=C2\C(=O)OCC2Cc2ccc3c(c2)OCO3)cc(OC)c1O (stereo not given) | 6.17 |
| COc1cc(/C=C2\C(=O)OC\C2=C\c2ccc3c(c2)OCO3)cc(OC(=O)CN(C)C)c1OC | > 40 |
| COc1cc(/C=C2\C(=O)OCC2Cc2ccc3c(c2)OCO3)cc(OC(=O)CN(C)C)c1OC (stereo not given) [listing 1 of 3 here] | 5.02 |

Same assay, conditions: a549

| SMILES | IC50 [µM] |
| --- | --- |
| COc1cc(/C=C2\C(=O)OCC2Cc2ccc3c(c2)OCO3)cc(OC(=O)CN(C)C)c1OC (stereo not given) [listing 2 of 3 here] | 3.32 |
| COc1cc(/C=C2\C(=O)OCC2Cc2ccc3c(c2)OCO3)cc(OC)c1OC(=O)CN(C)C (stereo not given) [listing 2 of 2 here] | 5.93 |

System: MDA-MB-231
Assay: Antiproliferative activity against human MDA-MB-231 cells after 72 hrs by SRB assay
Format: functional, cell-based
Conditions: Homo sapiens, MDA-MB-231, 72 h
How it was run: (§1)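 Cells grown in RPMI-1640 with 2 mM L-glutamine, 25 mM HEPES, 10% FBS, penicillin/streptomycin and amphotericin B. KB-VIN maintained with 100 nM vincristine. Freshly trypsinized cells seeded at 4000–7500 per well, depending on doubling time, together with compounds for 72 h. Fixed in 10% TCA, stained with 0.04% SRB, dye solubilized in 10 mM Tris base, absorbance read at 515 nm.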

| SMILES | IC50 [µM] |
| --- | --- |
| COc1cc(/C=C2\C(=O)OCC2Cc2ccc3c(c2)OCO3)cc(OC)c1OC (racemic) | 5.88 |
| COc1cc(/C=C2\C(=O)OCC2Cc2ccc3c(c2)OCO3)cc(OC)c1OC(=O)[C@@H](N)Cc1ccccc1 (stereo not given in full) | 9.73 |
| Cc1cc(/C=C2\C(=O)OCC2Cc2ccc3c(c2)OCO3)ccc1F (stereo not given) | 8.81 |
| COc1cc(/C=C2\C(=O)OCC2Cc2ccc3c(c2)OCO3)cc(O)c1OC (stereo not given) | 8.55 |
| COc1cc(/C=C2\C(=O)OCC2Cc2ccc3c(c2)OCO3)cc(OC(=O)CN(C)C)c1OC (stereo not given) [listing 2 of 3 here] | 9.04 |
| Cc1cc(/C=C2\C(=O)OC\C2=C\c2ccc3c(c2)OCO3)ccc1F | > 40 |
| COc1cc(/C=C2\C(=O)OC\C2=C\c2ccc3c(c2)OCO3)cc(OC)c1OC(=O)[C@@H](N)Cc1ccccc1 | > 40 |
| COc1cc(/C=C2\C(=O)OC\C2=C\c2ccc3c(c2)OCO3)cc(OC)c1O | > 40 |
| COc1cc(/C=C2\C(=O)OC\C2=C\c2ccc3c(c2)OCO3)cc(OC)c1OC | > 40 |
| COc1cc(/C=C2\C(=O)OC\C2=C\c2ccc3c(c2)OCO3)cc(O)c1OC | > 40 |
| COc1cc(/C=C2\C(=O)OCC2Cc2ccc3c(c2)OCO3)cc(OC(=O)[C@@H](N)Cc2ccccc2)c1OC (stereo not given in full) | 8.8 |
| COc1cc(/C=C2\C(=O)OC\C2=C\c2ccc3c(c2)OCO3)cc(OC(=O)[C@@H](N)Cc2ccccc2)c1OC | > 40 |
| COc1cc(/C=C2\C(=O)OC\C2=C\c2ccc3c(c2)OCO3)cc(OC)c1OC(=O)CN(C)C | > 40 |
| COc1cc(/C=C2\C(=O)OCC2Cc2ccc3c(c2)OCO3)cc(OC)c1O (stereo not given) | > 40 |
| COc1cc(/C=C2\C(=O)OC\C2=C\c2ccc3c(c2)OCO3)cc(OC(=O)CN(C)C)c1OC | > 40 |

Same assay, conditions: mda-mb-231

| SMILES | IC50 [µM] |
| --- | --- |
| COc1cc(/C=C2\C(=O)OCC2Cc2ccc3c(c2)OCO3)cc(OC)c1OC(=O)CN(C)C (stereo not given) [listing 2 of 2 here] | 9.37 |
| COc1cc(/C=C2\C(=O)OCC2Cc2ccc3c(c2)OCO3)cc(OC)c1OC(=O)CN(C)C (stereo not given) [listing 1 of 2 here] | 29 |
| COc1cc(/C=C2\C(=O)OCC2Cc2ccc3c(c2)OCO3)cc(OC(=O)CN(C)C)c1OC (stereo not given) [listing 1 of 3 here] | 8.91 |

System: KB
Assay: Antiproliferative activity against human KB cells after 72 hrs by SRB assay
Format: functional, cell-based
Conditions: Homo sapiens, KB, 72 h
How it was run: as §1

| SMILES | IC50 [µM] |
| --- | --- |
| COc1cc(/C=C2\C(=O)OCC2Cc2ccc3c(c2)OCO3)cc(OC)c1OC (racemic) | 9.9 |
| COc1cc(/C=C2\C(=O)OCC2Cc2ccc3c(c2)OCO3)cc(OC)c1OC(=O)[C@@H](N)Cc1ccccc1 (stereo not given in full) | 9.2 |
| Cc1cc(/C=C2\C(=O)OCC2Cc2ccc3c(c2)OCO3)ccc1F (stereo not given) | 6.47 |
| COc1cc(/C=C2\C(=O)OCC2Cc2ccc3c(c2)OCO3)cc(O)c1OC (stereo not given) | 5.18 |
| COc1cc(/C=C2\C(=O)OCC2Cc2ccc3c(c2)OCO3)cc(OC(=O)CN(C)C)c1OC (stereo not given) [listing 2 of 3 here] | 4.98 |
| Cc1cc(/C=C2\C(=O)OC\C2=C\c2ccc3c(c2)OCO3)ccc1F | > 40 |
| COc1cc(/C=C2\C(=O)OC\C2=C\c2ccc3c(c2)OCO3)cc(OC)c1OC(=O)[C@@H](N)Cc1ccccc1 | > 40 |
| COc1cc(/C=C2\C(=O)OC\C2=C\c2ccc3c(c2)OCO3)cc(OC)c1O | > 40 |
| COc1cc(/C=C2\C(=O)OC\C2=C\c2ccc3c(c2)OCO3)cc(OC)c1OC | 34 |
| COc1cc(/C=C2\C(=O)OC\C2=C\c2ccc3c(c2)OCO3)cc(O)c1OC | 34 |
| COc1cc(/C=C2\C(=O)OCC2Cc2ccc3c(c2)OCO3)cc(OC(=O)[C@@H](N)Cc2ccccc2)c1OC (stereo not given in full) | 5.4 |
| COc1cc(/C=C2\C(=O)OC\C2=C\c2ccc3c(c2)OCO3)cc(OC(=O)[C@@H](N)Cc2ccccc2)c1OC | > 40 |
| COc1cc(/C=C2\C(=O)OC\C2=C\c2ccc3c(c2)OCO3)cc(OC)c1OC(=O)CN(C)C | > 40 |
| COc1cc(/C=C2\C(=O)OCC2Cc2ccc3c(c2)OCO3)cc(OC)c1O (stereo not given) | 11.5 |
| COc1cc(/C=C2\C(=O)OC\C2=C\c2ccc3c(c2)OCO3)cc(OC(=O)CN(C)C)c1OC | > 40 |

Same assay, conditions: kb

| SMILES | IC50 [µM] |
| --- | --- |
| COc1cc(/C=C2\C(=O)OCC2Cc2ccc3c(c2)OCO3)cc(OC)c1OC(=O)CN(C)C (stereo not given) [listing 2 of 2 here] | 8.71 |
| COc1cc(/C=C2\C(=O)OCC2Cc2ccc3c(c2)OCO3)cc(OC)c1OC(=O)CN(C)C (stereo not given) [listing 1 of 2 here] | 18.1 |
| COc1cc(/C=C2\C(=O)OCC2Cc2ccc3c(c2)OCO3)cc(OC(=O)CN(C)C)c1OC (stereo not given) [listing 1 of 3 here] | 5.53 |

System: not listed separately
Assay: Antiproliferative activity against human KBVIN cells after 72 hrs by SRB assay
Format: functional, cell-based
Conditions: not given
How it was run: as §1

| SMILES | IC50 [µM] |
| --- | --- |
| COc1cc(/C=C2\C(=O)OCC2Cc2ccc3c(c2)OCO3)cc(OC)c1OC(=O)CN(C)C (stereo not given) [listing 2 of 2 here] | 7.06 |
| COc1cc(/C=C2\C(=O)OCC2Cc2ccc3c(c2)OCO3)cc(OC)c1OC(=O)CN(C)C (stereo not given) [listing 1 of 2 here] | 17.6 |
| COc1cc(/C=C2\C(=O)OCC2Cc2ccc3c(c2)OCO3)cc(OC(=O)CN(C)C)c1OC (stereo not given) [listing 1 of 3 here] | 5.34 |

Same assay, conditions: Homo sapiens, KBVIN, 72 h

| SMILES | IC50 [µM] |
| --- | --- |
| COc1cc(/C=C2\C(=O)OCC2Cc2ccc3c(c2)OCO3)cc(OC)c1OC (racemic) | 5.51 |
| COc1cc(/C=C2\C(=O)OCC2Cc2ccc3c(c2)OCO3)cc(OC)c1OC(=O)[C@@H](N)Cc1ccccc1 (stereo not given in full) | 7.59 |
| Cc1cc(/C=C2\C(=O)OCC2Cc2ccc3c(c2)OCO3)ccc1F (stereo not given) | 5.51 |
| COc1cc(/C=C2\C(=O)OCC2Cc2ccc3c(c2)OCO3)cc(O)c1OC (stereo not given) | 4.84 |
| COc1cc(/C=C2\C(=O)OCC2Cc2ccc3c(c2)OCO3)cc(OC(=O)CN(C)C)c1OC (stereo not given) [listing 2 of 3 here] | 4.51 |
| Cc1cc(/C=C2\C(=O)OC\C2=C\c2ccc3c(c2)OCO3)ccc1F | > 40 |
| COc1cc(/C=C2\C(=O)OC\C2=C\c2ccc3c(c2)OCO3)cc(OC)c1OC(=O)[C@@H](N)Cc1ccccc1 | > 40 |
| COc1cc(/C=C2\C(=O)OC\C2=C\c2ccc3c(c2)OCO3)cc(OC)c1O | > 40 |
| COc1cc(/C=C2\C(=O)OC\C2=C\c2ccc3c(c2)OCO3)cc(OC)c1OC | 28.3 |
| COc1cc(/C=C2\C(=O)OC\C2=C\c2ccc3c(c2)OCO3)cc(O)c1OC | 29 |
| COc1cc(/C=C2\C(=O)OCC2Cc2ccc3c(c2)OCO3)cc(OC(=O)[C@@H](N)Cc2ccccc2)c1OC (stereo not given in full) | 4.95 |
| COc1cc(/C=C2\C(=O)OC\C2=C\c2ccc3c(c2)OCO3)cc(OC(=O)[C@@H](N)Cc2ccccc2)c1OC | > 40 |
| COc1cc(/C=C2\C(=O)OC\C2=C\c2ccc3c(c2)OCO3)cc(OC)c1OC(=O)CN(C)C | > 40 |
| COc1cc(/C=C2\C(=O)OCC2Cc2ccc3c(c2)OCO3)cc(OC)c1O (stereo not given) | 6.78 |
| COc1cc(/C=C2\C(=O)OC\C2=C\c2ccc3c(c2)OCO3)cc(OC(=O)CN(C)C)c1OC | > 40 |

System: A549
Assay: Cell cycle arrest in human A549 cells assessed as accumulation after 24 hrs by propidium iodide staining based flow cytometry
Format: functional
Conditions: not given
How it was run: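 A549 cells seeded at 75 000 per well 24 h before dosing, then treated 24 h at 1× or 3× the IC50 concentration. DMSO and 20 nM combretastatin A-4 served as controls. Floating plus trypsinized cells pooled, fixed in 70% EtOH overnight at –20 °C, stained with propidium iodide 30 min at 37 °C. DNA content analysed by flow cytometry for G2/M population.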

| SMILES | Activity |
| --- | --- |
| COc1ccc(/C=C\c2cc(OC)c(OC)c(OC)c2)cc1O | Dose-dependent effect |
| COc1cc(/C=C2\C(=O)OCC2Cc2ccc3c(c2)OCO3)cc(OC)c1OC (racemic) | Dose-dependent effect |
| COc1cc(/C=C2\C(=O)OCC2Cc2ccc3c(c2)OCO3)cc(OC(=O)CN(C)C)c1OC (stereo not given) [listing 3 of 3 here] | Dose-dependent effect |
